Assay [1] in a line: Inhibition of Staphylococcus aureus topoisomerase 4 assessed as reduction in decatenation of kDNA at 100 to 500 uM by gel electrophoresis method. Put shortly: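 Compounds were in DMSO, with water or DMSO as vehicle controls. Reactions were stopped with STEB plus chloroform:isoamyl alcohol and run on 1% agarose TAE gels stained with ethidium bromide. IC50 was taken from densitometry against reactions with and without enzyme.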

The target of assay [2] is T1, Ribonuclease P protein component (Staphylococcus aureus (strain COL)) (UniProt Q5HCI2).
T1 sequence (whole entry): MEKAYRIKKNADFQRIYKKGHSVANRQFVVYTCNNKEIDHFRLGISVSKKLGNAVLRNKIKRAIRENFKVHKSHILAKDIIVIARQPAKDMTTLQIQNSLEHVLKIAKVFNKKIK
The assay can be described thus: Inhibition of Staphylococcus aureus RnpA.

In assay [3] the target is T2, Ribonuclease J 2 (Staphylococcus aureus (strain COL)) (UniProt Q5HGF6).
T2 sequence (whole entry): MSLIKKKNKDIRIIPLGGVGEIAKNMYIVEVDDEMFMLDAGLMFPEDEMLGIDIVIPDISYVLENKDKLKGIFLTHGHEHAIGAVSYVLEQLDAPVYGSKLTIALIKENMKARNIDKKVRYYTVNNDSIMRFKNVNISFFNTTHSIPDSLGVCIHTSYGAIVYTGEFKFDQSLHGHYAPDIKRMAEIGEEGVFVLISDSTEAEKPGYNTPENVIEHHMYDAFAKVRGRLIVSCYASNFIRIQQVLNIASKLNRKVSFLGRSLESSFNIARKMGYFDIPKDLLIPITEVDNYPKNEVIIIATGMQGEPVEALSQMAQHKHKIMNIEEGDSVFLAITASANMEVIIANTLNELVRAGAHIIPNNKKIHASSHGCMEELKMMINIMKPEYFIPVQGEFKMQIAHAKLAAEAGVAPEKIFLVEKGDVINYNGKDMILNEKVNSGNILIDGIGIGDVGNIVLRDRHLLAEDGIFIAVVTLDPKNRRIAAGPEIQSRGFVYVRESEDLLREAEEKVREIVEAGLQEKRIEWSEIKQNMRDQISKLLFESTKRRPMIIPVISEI
The assay can be described thus: Inhibition of Staphylococcus aureus RNAse J2.

For assay [4], the target named is DNA gyrase (Staphylococcus aureus) (UniProt P0A0K8+P20831). The assay can be described thus: Inhibition of Staphylococcus aureus DNA gyrase assessed as reduction in enzyme-catalyzed supercoiling of relaxed circular pBR322 DNA at 100 uM by agarose gel electrophoresis. The assay is classed as protein-complex assay. Put shortly:
(§1)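 Recombinant S. aureus gyrase kit, 0.5 U enzyme, relaxed pBR322 (250 ng/μL) in 40 mM HEPES·KOH pH 7.6, 10 mM Mg acetate, 10 mM DTT, 2 mM ATP, 500 mM K glutamate, 0.5 mg/mL albumin; 37 °C, 30 min.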

The test system of assay [5] is Staphylococcus aureus. The assay is described as follows: Antimicrobial activity against Staphylococcus aureus UAMS1 incubated for 16 hrs by CLSI based method. The assay is classed as functional. The note with it: UAMS1, 16 h.
Assay [6] deals with DNA gyrase (Staphylococcus aureus, UniProt P0A0K8+P20831). The assay can be described thus: Inhibition of Staphylococcus aureus DNA gyrase assessed as reduction in enzyme-catalyzed supercoiling of relaxed circular pBR322 DNA by agarose gel electrophoresis. The assay is classed as protein-complex assay. Put shortly:
as §1

Assay [7] has as its system Acinetobacter baumannii. The assay can be described thus: Antimicrobial activity against Acinetobacter baumannii 983709 incubated for 16 hrs by CLSI based method. The assay is classed as functional. Conditions: Acinetobacter baumannii, 983709, 16 h.
For assay [8], the system named is Staphylococcus aureus. The assay is described as follows: Antimicrobial activity against vancomycin-resistant Staphylococcus aureus VRSA1 incubated for 16 hrs by CLSI based method. In kind it is functional. The note with it: VRSA1, 16 h.
For assay [9], the system named is Escherichia coli. The assay is described as follows: Antimicrobial activity against Escherichia coli 8314 incubated for 16 hrs by CLSI based method. In kind it is functional. Conditions: Escherichia coli, 8314, 16 h.
Assay [10] relates to Enterococcus faecium. The assay can be described thus: Antimicrobial activity against Enterococcus faecium 824-05 incubated for 16 hrs by CLSI based method. In kind it is functional. The note with it: 824-05, 16 h.
The test system of assay [11] is Staphylococcus aureus. The assay is described as follows: Antimicrobial activity against methicillin-resistant Staphylococcus aureus USA300-0114 incubated for 16 hrs by CLSI based method. The assay is classed as functional. The note with it: USA300-0114, 16 h.
Assay [12] deals with Escherichia coli. The assay can be described thus: Antimicrobial activity against tolC and imp(-) containing Escherichia coli incubated for 16 hrs by CLSI based method. In kind it is functional.
Assay [13] has as its system Klebsiella pneumoniae. The assay can be described thus: Antimicrobial activity against Klebsiella pneumoniae CKP4 incubated for 16 hrs by CLSI based method. The assay is classed as functional. The note with it: CKP4, 16 h.
For assay [14], the system named is Staphylococcus aureus. The assay can be described thus: Antimicrobial activity against methicillin-resistant Staphylococcus aureus USA300 NRS384 incubated for 16 hrs by CLSI based method. In kind it is functional. Conditions: USA300 NRS384, 16 h.
For assay [15], the system named is Staphylococcus aureus. The assay is described as follows: Antimicrobial activity against vancomycin intermediate-resistant Staphylococcus aureus Mu50 incubated for 16 hrs by CLSI based method. The assay is classed as functional. The note with it: Mu50, 16 h.
Assay [16] addresses Voltage-gated inwardly rectifying potassium channel KCNH2 (Homo sapiens, UniProt Q12809).
The test system of assay [17] is Staphylococcus aureus. The assay is described as follows: Antimicrobial activity against ciprofloxacin-resistant Staphylococcus aureus CRC61 incubated for 16 hrs by CLSI based method. In kind it is functional. Conditions: CRC61, 16 h.
Assay [18] concerns Staphylococcus aureus. The assay is described as follows: Antimicrobial activity against Staphylococcus aureus U1 incubated for 16 hrs by CLSI based method. In kind it is functional. The note with it: U1, 16 h.
Assay [19] relates to Mycobacterium tuberculosis. The assay can be described thus: Antimicrobial activity against Mycobacterium tuberculosis mc2 6020 incubated for 16 hrs by alamar blue assay. In kind it is functional. Conditions: mc2 6020, 16 h.

The source of these data is ChEMBL document CHEMBL3351553 (J Med Chem, 2014).

≈ marks a conversion by molar mass, not a printed value. Calls of active or inactive are those of the source.

Chain of DNA gyrase (P0A0K8 whole entry): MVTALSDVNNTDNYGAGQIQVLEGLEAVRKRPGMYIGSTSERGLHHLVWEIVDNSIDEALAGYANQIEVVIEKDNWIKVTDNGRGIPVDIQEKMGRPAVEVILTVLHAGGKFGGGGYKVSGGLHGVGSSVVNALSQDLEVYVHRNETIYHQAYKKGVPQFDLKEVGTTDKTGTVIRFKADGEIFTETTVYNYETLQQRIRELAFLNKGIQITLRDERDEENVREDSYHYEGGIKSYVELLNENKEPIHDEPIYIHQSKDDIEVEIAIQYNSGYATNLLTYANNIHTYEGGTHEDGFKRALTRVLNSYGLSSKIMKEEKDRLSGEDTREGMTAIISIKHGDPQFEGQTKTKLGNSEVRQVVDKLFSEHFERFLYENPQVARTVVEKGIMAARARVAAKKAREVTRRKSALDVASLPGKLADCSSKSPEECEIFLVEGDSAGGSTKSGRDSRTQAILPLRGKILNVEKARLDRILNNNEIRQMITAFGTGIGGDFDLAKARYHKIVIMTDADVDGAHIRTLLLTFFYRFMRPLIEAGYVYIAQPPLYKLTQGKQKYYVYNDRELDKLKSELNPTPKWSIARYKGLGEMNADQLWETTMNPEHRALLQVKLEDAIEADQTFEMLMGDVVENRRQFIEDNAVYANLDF
Chain of DNA gyrase (P20831 whole entry): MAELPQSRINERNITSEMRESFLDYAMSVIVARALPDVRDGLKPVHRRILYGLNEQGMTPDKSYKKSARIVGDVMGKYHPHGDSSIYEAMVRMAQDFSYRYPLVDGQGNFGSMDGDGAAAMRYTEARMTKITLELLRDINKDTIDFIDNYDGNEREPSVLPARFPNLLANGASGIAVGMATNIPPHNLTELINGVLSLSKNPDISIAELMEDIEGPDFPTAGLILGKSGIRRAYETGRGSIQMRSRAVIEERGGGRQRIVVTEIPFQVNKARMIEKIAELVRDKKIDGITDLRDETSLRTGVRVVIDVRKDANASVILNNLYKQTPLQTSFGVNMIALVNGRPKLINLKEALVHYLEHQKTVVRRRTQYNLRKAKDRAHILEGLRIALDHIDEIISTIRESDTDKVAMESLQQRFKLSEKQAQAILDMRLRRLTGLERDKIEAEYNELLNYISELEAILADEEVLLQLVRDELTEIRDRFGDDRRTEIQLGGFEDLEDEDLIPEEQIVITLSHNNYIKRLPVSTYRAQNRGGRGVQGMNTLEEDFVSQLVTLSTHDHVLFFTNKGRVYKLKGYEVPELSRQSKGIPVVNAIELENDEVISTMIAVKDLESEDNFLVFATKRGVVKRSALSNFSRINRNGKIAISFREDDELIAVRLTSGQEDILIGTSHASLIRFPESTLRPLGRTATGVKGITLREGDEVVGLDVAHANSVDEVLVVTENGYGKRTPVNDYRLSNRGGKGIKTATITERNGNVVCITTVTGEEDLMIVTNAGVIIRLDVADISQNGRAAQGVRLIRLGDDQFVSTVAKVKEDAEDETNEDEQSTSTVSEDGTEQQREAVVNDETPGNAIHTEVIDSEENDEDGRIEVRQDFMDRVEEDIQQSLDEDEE
Chain of DNA gyrase (Staphylococcus aureus) (P0A0K8 2-644 limits assumed): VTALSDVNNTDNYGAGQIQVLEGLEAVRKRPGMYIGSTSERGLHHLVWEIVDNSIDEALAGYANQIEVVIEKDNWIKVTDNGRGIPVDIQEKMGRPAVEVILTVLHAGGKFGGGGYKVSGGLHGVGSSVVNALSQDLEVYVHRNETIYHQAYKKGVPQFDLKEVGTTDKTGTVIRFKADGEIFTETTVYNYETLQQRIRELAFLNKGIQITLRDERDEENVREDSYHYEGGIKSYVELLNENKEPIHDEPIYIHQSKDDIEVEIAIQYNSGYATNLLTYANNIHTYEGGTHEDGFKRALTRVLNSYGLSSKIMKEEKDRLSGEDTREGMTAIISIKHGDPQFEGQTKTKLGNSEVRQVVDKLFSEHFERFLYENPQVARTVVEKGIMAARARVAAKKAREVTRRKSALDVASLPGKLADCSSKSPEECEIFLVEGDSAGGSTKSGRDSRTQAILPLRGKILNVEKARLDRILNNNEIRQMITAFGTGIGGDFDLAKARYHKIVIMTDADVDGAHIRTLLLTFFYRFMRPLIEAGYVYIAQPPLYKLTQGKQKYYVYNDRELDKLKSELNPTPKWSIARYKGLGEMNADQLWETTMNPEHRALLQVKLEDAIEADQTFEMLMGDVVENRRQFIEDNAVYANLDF
Chain of DNA gyrase (Staphylococcus aureus) (P20831 whole entry partner): as the sequence (P20831 whole entry) above
Chain of Voltage-gated inwardly rectifying potassium channel KCNH2 (Q12809 whole entry): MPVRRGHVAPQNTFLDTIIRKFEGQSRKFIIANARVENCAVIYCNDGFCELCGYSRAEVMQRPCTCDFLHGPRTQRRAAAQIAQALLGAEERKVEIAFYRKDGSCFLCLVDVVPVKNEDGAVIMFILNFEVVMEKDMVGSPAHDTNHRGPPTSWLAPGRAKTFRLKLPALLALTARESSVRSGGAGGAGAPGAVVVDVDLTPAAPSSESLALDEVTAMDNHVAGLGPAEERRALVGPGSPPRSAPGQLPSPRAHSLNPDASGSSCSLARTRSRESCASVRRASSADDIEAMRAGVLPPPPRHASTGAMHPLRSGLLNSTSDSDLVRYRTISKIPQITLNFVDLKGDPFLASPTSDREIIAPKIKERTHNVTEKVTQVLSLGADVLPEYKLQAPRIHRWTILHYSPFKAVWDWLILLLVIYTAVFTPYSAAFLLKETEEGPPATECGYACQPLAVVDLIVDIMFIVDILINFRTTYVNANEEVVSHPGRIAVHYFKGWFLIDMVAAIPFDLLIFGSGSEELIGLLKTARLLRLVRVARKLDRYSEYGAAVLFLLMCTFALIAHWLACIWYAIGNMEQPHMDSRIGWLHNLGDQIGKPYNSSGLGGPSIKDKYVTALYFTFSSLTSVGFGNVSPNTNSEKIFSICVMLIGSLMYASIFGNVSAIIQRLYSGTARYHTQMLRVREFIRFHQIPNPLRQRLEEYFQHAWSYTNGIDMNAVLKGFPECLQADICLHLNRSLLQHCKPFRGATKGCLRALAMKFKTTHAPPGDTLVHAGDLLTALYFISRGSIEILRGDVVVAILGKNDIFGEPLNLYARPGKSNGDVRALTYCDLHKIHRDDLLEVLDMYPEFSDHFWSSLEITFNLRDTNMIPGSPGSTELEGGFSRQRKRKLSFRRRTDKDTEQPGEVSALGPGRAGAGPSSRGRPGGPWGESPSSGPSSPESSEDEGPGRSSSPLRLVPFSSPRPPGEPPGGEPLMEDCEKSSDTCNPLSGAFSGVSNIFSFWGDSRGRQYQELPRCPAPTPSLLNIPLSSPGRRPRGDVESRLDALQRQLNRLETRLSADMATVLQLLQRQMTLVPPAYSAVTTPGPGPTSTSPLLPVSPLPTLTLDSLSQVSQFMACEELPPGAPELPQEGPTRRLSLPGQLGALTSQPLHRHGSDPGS

As for `CC(C)(C)c1ccc(C(O)CCCN2CCC(C(O)(c3ccccc3)c3ccccc3)CC2)cc1` (centres undefined) [TERFENADINE], in assay [1], the IC50 (as a rule, the midpoint of a concentration-inhibition curve) is 206 µM. The inhibition entry in assay [2] and in [3] was “inactive” in each case.
As for `O=C(O)c1cn(C2CC2)c2cc(N3CCNCC3)c(F)cc2c1=O`, the inhibition result in [4] is “Active”.
For `CC(C)(C)c1ccc(CCCN2CCC(C(O)(c3ccccc3)c3ccccc3)CC2)cc1`, in [5], the MIC (commonly the smallest concentration in the dilution series that meets the test's criterion for growth inhibition) was 8 µg/mL (≈ 18.1 µM). Further, the IC50 in [6] is 93 µM; in assay [1] it was 100 µM.
Taken in the same sequence, the figures for `OC(CCCN1CCC(C(O)(c2ccccc2)c2ccccc2)CC1)c1ccc(Cl)cc1` (centres undefined) were 64 µg/mL (≈ 142 µM), 133 µM and above 333 µM.
The corresponding values for `CC(C)(C)c1ccc(C(O)CCCCN2CCC(C(O)(c3ccccc3)c3ccccc3)CC2)cc1` (centres undefined) are 16 µg/mL (≈ 32.9 µM), 100 µM and 133 µM.
Taken in the same sequence, the figures for `CC(C)(C)c1cccc(CCN2CCC(C(O)(c3ccccc3)c3ccccc3)CC2)c1` were 16 µg/mL (≈ 37.4 µM), 93 µM and above 333 µM.
As for `COC(=O)C(C)(C)c1ccc(C(O)CCCN2CCC(C(O)(c3ccccc3)c3ccccc3)CC2)cc1` (centres undefined), the MIC in [5] was above 256 µg/mL. Also, the values for the IC50 in [6] and in assay [1] were above 500 µM and above 333 µM, respectively.
Taken in the same sequence, the figures for `CC(C)(C)c1ccc(CCCCN2CCC(C(O)(c3ccccc3)c3ccccc3)CC2)cc1` were 8 µg/mL (≈ 17.6 µM), 93 µM and 320 µM.
The corresponding values for `O=C(O)c1ccc(C(O)CCCN2CCC(C(O)(c3ccccc3)c3ccccc3)CC2)cc1` (centres undefined) are above 256 µg/mL, above 500 µM and above 333 µM.
Consider `OC(c1ccccc1)(c1ccccc1)C1CCN(Cc2ccc(-c3ccccc3)cc2)CC1`, for which, in [4], the inhibition result was “Active”. Besides, the MIC is above 256 µg/mL in assay [7]; 8 µg/mL (≈ 18.5 µM) in [8]; above 256 µg/mL in assay [9]; 8 µg/mL (≈ 18.5 µM) in assay [10]; 8 µg/mL (≈ 18.5 µM) in [11]; 2 µg/mL (≈ 4.61 µM) in assay [12]. In addition, the minimum inhibitory concentration (MIC) in [13] was above 256 µg/mL; in [14], 4 µg/mL (≈ 9.23 µM); in assay [15] it was 8 µg/mL (≈ 18.5 µM); in assay [17] it was 4 µg/mL (≈ 9.23 µM). Besides, the IC50 in assay [6] was determined as 125 µM; in assay [1], 160 µM; in [16], 0.21 µM.
In [5], `O=[N+]([O-])c1ccc(CCN2CCC(C(O)(c3ccccc3)c3ccccc3)CC2)cc1` came in with an MIC of 64 µg/mL (≈ 154 µM). The IC50 is 263 µM in assay [6] and above 333 µM in assay [1].
Taken in the same sequence, the figures for `OC(CCCN1CCC(C(O)(c2ccccc2)c2ccccc2)CC1)c1ccccc1` (centres undefined) were above 256 µg/mL, above 500 µM and above 333 µM.
The corresponding values for `OC(c1ccccc1)(c1ccccc1)C1CCN(CCc2ccc(Br)cc2)CC1` are 16 µg/mL (≈ 35.5 µM), 247 µM and 260 µM.
For the compound `OC(c1ccccc1)(c1ccccc1)C1CCN(CCCOc2ccc(-c3ccccc3)cc2)CC1`, the inhibition result in [4] is “Active”. Moreover, the MIC in assay [7] was above 128 µg/mL; in assay [8] it was 2 µg/mL (≈ 4.19 µM); in assay [18], 1 µg/mL (≈ 2.09 µM); in [5] it was 1 µg/mL (≈ 2.09 µM); in assay [9] it was above 128 µg/mL; in [12], 4 µg/mL (≈ 8.37 µM). The minimal inhibitory concentration (MIC) in [13] is above 128 µg/mL; in assay [14], 2 µg/mL (≈ 4.19 µM); in assay [19], 1 µg/mL (≈ 2.09 µM). Moreover, the concentration for half-maximal inhibition (IC50) in assay [6] amounted to 50 µM; in assay [1] it was 160 µM; in [16], 0.14 µM.
`CC(C)(C)c1ccc(C(=O)CCN2CCC(C(O)(c3ccccc3)c3ccccc3)CC2)cc1` came in with an MIC in assay [5] of 32 µg/mL (≈ 70.2 µM). In addition, the IC50 in [6] is 90 µM; in assay [1] it was 133 µM.
